Activity calls are given as the source filed them. The rule behind the calls is not given here.
Experiments:
[1] = Immunosuppressive activity in mouse T cells assessed as inhibition of ConA-induced cell proliferation at 100 uM; assay type: functional
Summary of the method: (§1)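 Murine splenocytes with ConA-induced T-cell proliferation; the read-out is percent inhibition of proliferation. Cyclosporine A serves as the reference. Results are given as mean ± SD, n = 3.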

[2] = Toxicity against mouse lymphocytes assessed as cell viability at 50 uM; assay type: cell-based, Lymphocyte; details: read-out: Activity
B = test: Immunosuppressive activity in mouse B cells assessed as inhibition of LPS-induced cell proliferation at 0.05 to 0.8 mM; assay type: functional, cell-based
Summary of the method: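 Murine splenocytes with LPS-induced B-cell proliferation; the read-out is percent inhibition of proliferation.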

[3] = Immunosuppressive activity in mouse T cells assessed as inhibition of ConA-induced cell proliferation at 50 uM; assay type: functional; summary of the method: as §1
T-cell = test: Immunosuppressive activity in mouse T cells assessed as inhibition of ConA-induced cell proliferation at 0.05 to 0.8 mM; assay type: functional, cell-based; summary of the method: as §1

Row | SMILES | inhibition at 100 µM [1] [%] | viability at 50 µM [2] [%] | inhibition (B) | inhibition at 50 µM [3] [%] | inhibition (T-cell)
1 | C/C=C/C[C@@H](C)[C@@H](O)[C@H]1C(=O)N[C@@H](CC)C(=O)N(C)CC(=O)N(C)[C@@H](CC(C)C)C(=O)N[C@@H](C(C)C)C(=O)N(C)[C@@H](CC(C)C)C(=O)N[C@@H](C)C(=O)N[C@H](C)C(=O)N(C)[C@@H](CC(C)C)C(=O)N(C)[C@@H](CC(C)C)C(=O)N(C)[C@@H](C(C)C)C(=O)N1C [CYCLOSPORINE] | 101 | – | – | – | –
2 | CC1=C([C@H](C)CO)C[C@@]2(O)[C@@]3(C)CC(=O)O[C@@H]4[C@@H](C)CC[C@@]3(O)[C@@]4(O)[C@@]12O | – | 97.8 | Dose-dependent effect | 58.8 | Dose-dependent effect
3 | CC1=C([C@H](C)CO)C[C@@]2(O)[C@@]3(C)CC(=O)O[C@H]([C@]4(O)[C@H](C)CC[C@@]43O)[C@@]12O | 94.5 | 105 | Dose-dependent effect | 86.1 | Dose-dependent effect
4 | CC1=C(C(C)C)C[C@@]2(O)[C@@]3(CO[C@@H]4O[C@H](CO)[C@@H](O)[C@H](O)[C@H]4O)CC(=O)O[C@H]([C@]4(O)[C@H](C)CC[C@@]43O)[C@@]12O | – | – | inactive | – | inactive

— ChEMBL document CHEMBL3351939, “Diterpenoids with Immunosuppressive Activities from Cinnamomum cassia” (J Nat Prod, 2014)
